Reference: paper PMC3377471 (Journal of the American Chemical Society, 2012)
pIC50, pKi: −log10 of the molar value. *1 amine or outer side, *2 acyl side, *3 side chain or, on linkers, in order; H or OH if unused. Where a SMILES comes first, the peptide text is derived from it. [ ]: non-standard residue; d: D form. X1 = O=C([C@H]1CCC[C@@H]1N[*:1])[*:2]; X2 = O=C([C@H]1CNC[C@@H]1N[*:1])[*:2]; β3hR = N=C(N)NCCC[C@H](N)CC(=O)O; β3hT = C[C@@H](O)[C@H](N)CC(=O)O; β3hE = N[C@@H](CCC(=O)O)CC(=O)O

Columns and labels:
[1] = biological target: designed protein gp41-5; test: competition fluorescence polarization; set-up: species or system HIV; settings: read-out: Ki for binding to gp41-5; competition FP assay
Summary of the method: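 Competition fluorescence polarization binding of test compound to a designed gp41-5 construct made of three NHR segments and two CHR segments joined by flexible loops. Ki reported.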

[2] = tested on: proteinase K; test: in vitro; assay type: in vitro ADME; settings: isolated enzyme proteinase k
[3] = tested on: HIV-1 DJ258; assay type: cell-based
[4] = tested on: HIV-1 JRFL; assay type: cell-based
[5] = tested on: HIV-1 CC 7/86; assay type: cell-based
[6] = tested on: HIV-1 UG270; assay type: cell-based
[7] = biological target: proteinase K (Parengyodontium album, UniProt P06873); settings: in vitro, ref 3a; cited from earlier work
[8] = biological target: gp41-derived NHR peptide N36 (Human immunodeficiency virus type 1 group M subtype B, UniProt P04578); assay type: physicochemical, HIV; settings: variable-temperature CD; co-assembly with NHR peptide N36
Chain of gp41-derived NHR peptide N36 (P04578 546-581 limits assumed): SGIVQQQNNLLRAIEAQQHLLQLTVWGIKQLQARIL

Chain of proteinase K (Parengyodontium album, UniProt P06873) (P06873 106-384): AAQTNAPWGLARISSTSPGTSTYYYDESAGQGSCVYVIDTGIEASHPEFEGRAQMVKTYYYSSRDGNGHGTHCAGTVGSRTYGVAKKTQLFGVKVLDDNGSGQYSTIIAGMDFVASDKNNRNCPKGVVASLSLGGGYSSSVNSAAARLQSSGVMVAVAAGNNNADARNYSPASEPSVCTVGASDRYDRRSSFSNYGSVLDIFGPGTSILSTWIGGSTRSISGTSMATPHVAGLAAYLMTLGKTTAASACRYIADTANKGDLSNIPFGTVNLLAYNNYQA

With `CC[C@H](C)[C@H](NC(=O)[C@H](C)NC(=O)C[C@H](CCCNC(=N)N)NC(=O)[C@H](CC(=O)O)NC(=O)[C@H](Cc1c[nH]c2ccccc12)NC(=O)C[C@H](C)NC(=O)[C@H](CCC(=O)O)NC(=O)[C@H](Cc1c[nH]c2ccccc12)NC(=O)[C@@H](NC(=O)C[C@@H](NC(C)=O)[C@@H](C)O)[C@@H](C)O)C(=O)N[C@@H](C)C(=O)N[C@@H](CCC(=O)O)CC(=O)N[C@@H](Cc1ccc(O)cc1)C(=O)N[C@@H](C)C(=O)N[C@@H](C)CC(=O)N[C@@H](CCCNC(=N)N)C(=O)N[C@H](C(=O)N[C@@H](CCC(=O)O)C(=O)N[C@@H](C)CC(=O)N[C@@H](CC(C)C)C(=O)N[C@H](C(=O)N[C@@H](CCCNC(=N)N)CC(=O)N[C@@H](C)C(=O)N[C@@H](C)C(=O)N[C@@H](CCC(N)=O)C(=O)N[C@@H](CCC(=O)O)CC(=O)N[C@@H](CCC(N)=O)C(=O)N[C@@H](CCC(N)=O)C(=O)N[C@@H](CCC(=O)O)CC(=O)N[C@@H](CCCCN)C(=O)N[C@@H](CC(N)=O)C(=O)N[C@@H](CCC(=O)O)C(=O)N[C@@H](C)CC(=O)N[C@@H](C)C(=O)N[C@@H](CC(C)C)C(=O)N[C@@H](CCCNC(=N)N)CC(=O)N[C@@H](CCC(=O)O)C(=O)N[C@@H](CC(C)C)C(N)=O)[C@@H](C)CC)[C@@H](C)CC` [1α/β] the pKi [1] was 5.42 and the half-life [2] was 4 min.
For `CC[C@H](C)[C@H](NC(=O)[C@H](C)NC(=O)[C@H]1CNC[C@@H]1NC(=O)[C@H](CC(=O)O)NC(=O)[C@H](Cc1c[nH]c2ccccc12)NC(=O)[C@H]1CCC[C@@H]1NC(=O)[C@H](CCC(=O)O)NC(=O)[C@H](Cc1c[nH]c2ccccc12)NC(=O)[C@@H](NC(=O)C[C@@H](NC(C)=O)[C@@H](C)O)[C@@H](C)O)C(=O)N[C@@H](C)C(=O)N[C@@H](CCC(=O)O)CC(=O)N[C@@H](Cc1ccc(O)cc1)C(=O)N[C@@H](C)C(=O)N[C@H]1CCC[C@@H]1C(=O)N[C@@H](CCCNC(=N)N)C(=O)N[C@H](C(=O)N[C@@H](CCC(=O)O)C(=O)N[C@H]1CCC[C@@H]1C(=O)N[C@@H](CC(C)C)C(=O)N[C@H](C(=O)N[C@H]1CNC[C@@H]1C(=O)N[C@@H](C)C(=O)N[C@@H](C)C(=O)N[C@@H](CCC(N)=O)C(=O)N[C@@H](CCC(=O)O)CC(=O)N[C@@H](CCC(N)=O)C(=O)N[C@@H](CCC(N)=O)C(=O)N[C@@H](CCC(=O)O)CC(=O)N[C@@H](CCCCN)C(=O)N[C@@H](CC(N)=O)C(=O)N[C@@H](CCC(=O)O)C(=O)N[C@H]1CCC[C@@H]1C(=O)N[C@@H](C)C(=O)N[C@@H](CC(C)C)C(=O)N[C@H]1CNC[C@@H]1C(=O)N[C@@H](CCC(=O)O)C(=O)N[C@@H](CC(C)C)C(N)=O)[C@@H](C)CC)[C@@H](C)CC` [2α/β] (Ac-[β3hT]TWE[X1]WD[X2]AIA[β3hE]YA[X1]RIE[X1]LI[X2]AAQ[β3hE]QQ[β3hE]KNE[X1]AL[X2]EL-NH2; N-terminus and C-terminus assumed), the pIC50 [3] was 7.38, the pIC50 [4] was 6.88 and the pIC50 [5] was 7.33. The pIC50 [6] was 7.41 and the “resistance to degradation by proteinase K relative to α-peptide T-2635” value [7] was ~ 300 fold.
`CC[C@H](C)[C@H](NC(=O)[C@H](C)NC(=O)C[C@H](CCCNC(=N)N)NC(=O)[C@H](CC(=O)O)NC(=O)[C@H](Cc1c[nH]c2ccccc12)NC(=O)C[C@H](CCC(=O)O)NC(=O)[C@H](CCC(=O)O)NC(=O)[C@H](Cc1c[nH]c2ccccc12)NC(=O)[C@@H](NC(=O)C[C@H](CCCNC(=N)N)NC(C)=O)[C@@H](C)O)C(=O)N[C@@H](C)C(=O)N[C@@H](CCC(=O)O)CC(=O)N[C@@H](Cc1ccc(O)cc1)C(=O)N[C@@H](C)C(=O)N[C@@H](CCCNC(=N)N)CC(=O)N[C@@H](CCCNC(=N)N)C(=O)N[C@H](C(=O)N[C@@H](CCC(=O)O)C(=O)N[C@@H](CCC(=O)O)CC(=O)N[C@@H](CC(C)C)C(=O)N[C@H](C(=O)N[C@@H](CCCNC(=N)N)CC(=O)N[C@@H](C)C(=O)N[C@@H](C)C(=O)N[C@@H](CCC(N)=O)C(=O)N[C@@H](CCC(=O)O)CC(=O)N[C@@H](CCC(N)=O)C(=O)N[C@@H](CCC(N)=O)C(=O)N[C@@H](CCCNC(=N)N)CC(=O)N[C@@H](CCCCN)C(=O)N[C@@H](CC(N)=O)C(=O)N[C@@H](CCC(=O)O)C(=O)N[C@@H](CCC(=O)O)CC(=O)N[C@@H](C)C(=O)N[C@@H](CC(C)C)C(=O)N[C@@H](CCCNC(=N)N)CC(=O)N[C@@H](CCC(=O)O)C(=O)N[C@@H](CC(C)C)C(N)=O)[C@@H](C)CC)[C@@H](C)CC` [4α/β] (Ac-[β3hR]TWE[β3hE]WD[β3hR]AIA[β3hE]YA[β3hR]RIE[β3hE]LI[β3hR]AAQ[β3hE]QQ[β3hR]KNE[β3hE]AL[β3hR]EL-NH2; N-terminus and C-terminus assumed) showed a pKi [1] of 7.96, a pIC50 [3] of 7.11 and a pIC50 [4] of 6.82. It also gave a pIC50 [5] of 7.31, a pIC50 [6] of 7.25 and a half-life [2] of 3.5 min.
For “Ac-RTWEEWDRAIAEYARRIEELIRAAQEQQRKNEEALREL-NH2 (N-terminus and C-terminus assumed) [3α]”, the pKi [1] was greater than 9.70 and the “apparent Tm of helix-bundle with N36” value [8] was 91 °C.
With Enfuvirtide the pIC50 [3] was 6.70, the pIC50 [4] was 6.74 and the pIC50 [5] was 6.85. The pIC50 [6] was 6.96.
